Test results published in ChEMBL document CHEMBL1221386, “Synthesis and pharmacological evaluation of 3-aryl-3-azolylpropan-1-amines as selective triple serotonin/norepinephrine/dopamine reuptake inhibitors” (Bioorg Med Chem Lett, 2010).

Legend:
[1] = target: Sodium-dependent serotonin transporter (Rattus norvegicus) (UniProt P31652); assay: Displacement of [3H]paroxetine from SERT in rat cerebral cortex at 100 nM
[2] = target: Sodium-dependent serotonin transporter (Rattus norvegicus) (UniProt P31652); assay: Displacement of [3H]paroxetine from SERT in rat cerebral cortex at 1 uM; format: tissue-based
How it was run: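 Competition binding against 2 nM [3H]paroxetine on freshly prepared rat frontal cortex membranes, homogenized and centrifuged twice at 20,000g, then resuspended in incubation buffer. Tris–HCl pH 7.4 buffer with NaCl and 5 mM KCl. Incubation 2 h at 25 °C, run in triplicate. Nonspecific binding defined with citalopram. Read-out is percent inhibition at 1 µM.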

[3] = target: Sodium-dependent dopamine transporter (Homo sapiens, UniProt Q01959); assay: Inhibition of dopamine reuptake at human dopamine transporter expressed in CHO cells at 100 nM
[4] = target: Sodium-dependent serotonin transporter (Homo sapiens, UniProt P31645); assay: Inhibition of serotonin reuptake at human SERT expressed in HEK293 cells at 100 nM
[5] = target: Sodium-dependent noradrenaline transporter (Homo sapiens, UniProt P23975); assay: Inhibition of norepinephrine reuptake at human NET expressed in MDCK cells at 100 nM
Mus musculus [6] = assay: Antidepressant activity in mouse assessed as change in locomotion at 60 mg/kg, po; format: functional
Mus musculus [7] = assay: Potentiation of […]-induced serotonin syndrome like behavior in po dosed mouse; format: functional; conditions: read-out: MED
How it was run: (§1)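 Mice, oral dosing. For serotonin potentiation, 5-hydroxytryptophan (5-HTP, serotonin precursor) is given to induce serotonin syndrome-like head twitch/stereotypy counts. Response is expressed as % potentiation relative to control group (0%). Minimal effective dose is the lowest dose reaching p <0.05. Doses are in mg/kg.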

Mus musculus [8] = assay: Anxiolytic activity in mouse assessed as inhibition of marble buried at 30 mg/kg, ip by marble burying test; format: functional; conditions: route intraperitoneal
Mus musculus [9] = assay: Antidepressant activity in mouse assessed as reduction of mobility time by forced swimming test at 10 mg/kg, po; format: functional; set-up: scale not given: the % may be the effect or the level left
How it was run: (§2)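 Mouse forced swimming test with oral dosing. Read-out is immobility time, expressed as % reduction of immobility. Minimal effective dose is the lowest dose with p <0.05. ED50 is given with 95% confidence limits. Doses are in mg/kg.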

Mus musculus [10] = assay: Antidepressant activity in mouse assessed as change in locomotion at 30 mg/kg, po; format: functional
Mus musculus [11] = assay: Antidepressant activity in po dosed mouse assessed as reduction of mobility time by tail suspension test; format: functional; conditions: read-out: MED
How it was run: (§3)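 Mouse tail suspension test with oral dose–response. Read-out is immobility time, reported as % reduction of immobility. Minimal effective dose is the lowest dose giving p <0.05. Doses are in mg/kg.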

Mus musculus [12] = assay: Antidepressant activity in po dosed mouse assessed as reduction of mobility time by forced swimming test; format: functional; conditions: for minimal effective dose: read-out: MED
How it was run: as §2

Mus musculus [13] = assay: Potentiation of […]-induced serotonin syndrome like behavior in mouse at 30 mg/kg, po; format: functional
How it was run: as §1

Mus musculus [14] = assay: Antidepressant activity in mouse assessed as reduction of mobility time at 5 mg/kg, po by tail suspension test; format: functional; set-up: scale not given: the % may be the effect or the level left
How it was run: as §3

Mus musculus [15] = assay: Analgesic activity in mouse assessed as reduction of acetic acid-induced writhing at 30 mg/kg
Mus musculus [16] = assay: Antidepressant activity in mouse assessed as change in locomotion at 90 mg/kg, po; format: functional
Mus musculus [17] = assay: Anxiolytic activity in mouse assessed as inhibition of marble buried at 10 mg/kg, ip by marble burying test; format: functional; conditions: route intraperitoneal
Mus musculus [18] = assay: Antidepressant activity in mouse assessed as reduction of mobility time by forced swimming test at 30 mg/kg, ip; set-up: scale not given: the % may be the effect or the level left; conditions: route intraperitoneal
Mus musculus [19] = assay: Antidepressant activity in mouse assessed as reduction of mobility time at 7 mg/kg, po by tail suspension test; format: functional; set-up: scale not given: the % may be the effect or the level left
How it was run: as §3

Mus musculus [20] = assay: Potentiation of […]-induced serotonin syndrome like behavior in mouse at 10 mg/kg, po; format: functional
How it was run: as §1

Sequence of Sodium-dependent noradrenaline transporter (P23975 whole entry): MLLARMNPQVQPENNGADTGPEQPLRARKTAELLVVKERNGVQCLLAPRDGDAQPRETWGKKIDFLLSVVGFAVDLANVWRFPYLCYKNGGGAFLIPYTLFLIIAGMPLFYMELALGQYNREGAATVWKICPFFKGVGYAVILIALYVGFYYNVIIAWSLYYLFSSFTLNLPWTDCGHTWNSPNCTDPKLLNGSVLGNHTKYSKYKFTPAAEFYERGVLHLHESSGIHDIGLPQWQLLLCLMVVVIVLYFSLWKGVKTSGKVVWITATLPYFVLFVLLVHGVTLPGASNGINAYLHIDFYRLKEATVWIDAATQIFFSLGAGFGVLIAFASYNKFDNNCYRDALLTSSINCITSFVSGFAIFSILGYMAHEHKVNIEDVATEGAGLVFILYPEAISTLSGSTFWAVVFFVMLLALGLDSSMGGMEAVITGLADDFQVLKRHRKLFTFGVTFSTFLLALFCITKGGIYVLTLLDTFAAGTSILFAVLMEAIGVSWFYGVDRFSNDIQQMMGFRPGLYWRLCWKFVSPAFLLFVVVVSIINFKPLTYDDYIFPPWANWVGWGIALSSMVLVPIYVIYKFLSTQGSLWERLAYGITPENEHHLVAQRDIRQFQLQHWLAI
Sequence of Sodium-dependent dopamine transporter (Q01959 whole entry): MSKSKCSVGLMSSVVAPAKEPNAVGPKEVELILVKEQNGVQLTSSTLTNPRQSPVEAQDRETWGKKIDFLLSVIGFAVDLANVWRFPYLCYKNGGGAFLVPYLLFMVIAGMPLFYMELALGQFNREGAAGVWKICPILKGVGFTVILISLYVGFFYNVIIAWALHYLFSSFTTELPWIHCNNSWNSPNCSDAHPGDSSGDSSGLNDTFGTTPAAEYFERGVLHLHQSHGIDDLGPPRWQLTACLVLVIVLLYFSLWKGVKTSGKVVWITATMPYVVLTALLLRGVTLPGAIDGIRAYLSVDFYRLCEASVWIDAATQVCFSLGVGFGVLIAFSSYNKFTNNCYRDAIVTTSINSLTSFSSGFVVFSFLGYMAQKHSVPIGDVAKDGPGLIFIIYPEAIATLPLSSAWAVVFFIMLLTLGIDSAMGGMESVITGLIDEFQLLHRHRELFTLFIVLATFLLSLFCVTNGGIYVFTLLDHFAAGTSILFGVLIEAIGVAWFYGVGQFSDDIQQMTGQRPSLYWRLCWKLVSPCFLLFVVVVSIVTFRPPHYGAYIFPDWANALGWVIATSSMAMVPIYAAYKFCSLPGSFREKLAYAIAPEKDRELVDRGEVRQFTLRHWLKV
Sequence of Sodium-dependent serotonin transporter (P31645 whole entry, looked up): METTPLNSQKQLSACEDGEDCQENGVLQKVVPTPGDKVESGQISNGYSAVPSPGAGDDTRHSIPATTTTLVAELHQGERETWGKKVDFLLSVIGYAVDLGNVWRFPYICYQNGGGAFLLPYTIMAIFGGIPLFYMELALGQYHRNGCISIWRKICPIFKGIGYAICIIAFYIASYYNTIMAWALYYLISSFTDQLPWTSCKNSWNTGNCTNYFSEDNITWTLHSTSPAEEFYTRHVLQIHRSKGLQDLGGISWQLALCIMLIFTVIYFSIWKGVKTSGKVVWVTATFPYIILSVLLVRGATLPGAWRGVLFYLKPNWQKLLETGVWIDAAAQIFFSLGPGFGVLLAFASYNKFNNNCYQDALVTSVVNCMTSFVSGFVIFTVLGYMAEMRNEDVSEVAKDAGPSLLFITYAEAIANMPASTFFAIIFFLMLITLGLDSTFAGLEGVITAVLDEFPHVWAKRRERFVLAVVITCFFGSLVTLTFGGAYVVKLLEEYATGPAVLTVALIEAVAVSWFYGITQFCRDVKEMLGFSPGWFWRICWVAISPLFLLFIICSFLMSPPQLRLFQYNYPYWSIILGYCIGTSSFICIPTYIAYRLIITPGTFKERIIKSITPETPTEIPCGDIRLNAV
Sequence of Sodium-dependent serotonin transporter (Rattus norvegicus) (P31652 whole entry): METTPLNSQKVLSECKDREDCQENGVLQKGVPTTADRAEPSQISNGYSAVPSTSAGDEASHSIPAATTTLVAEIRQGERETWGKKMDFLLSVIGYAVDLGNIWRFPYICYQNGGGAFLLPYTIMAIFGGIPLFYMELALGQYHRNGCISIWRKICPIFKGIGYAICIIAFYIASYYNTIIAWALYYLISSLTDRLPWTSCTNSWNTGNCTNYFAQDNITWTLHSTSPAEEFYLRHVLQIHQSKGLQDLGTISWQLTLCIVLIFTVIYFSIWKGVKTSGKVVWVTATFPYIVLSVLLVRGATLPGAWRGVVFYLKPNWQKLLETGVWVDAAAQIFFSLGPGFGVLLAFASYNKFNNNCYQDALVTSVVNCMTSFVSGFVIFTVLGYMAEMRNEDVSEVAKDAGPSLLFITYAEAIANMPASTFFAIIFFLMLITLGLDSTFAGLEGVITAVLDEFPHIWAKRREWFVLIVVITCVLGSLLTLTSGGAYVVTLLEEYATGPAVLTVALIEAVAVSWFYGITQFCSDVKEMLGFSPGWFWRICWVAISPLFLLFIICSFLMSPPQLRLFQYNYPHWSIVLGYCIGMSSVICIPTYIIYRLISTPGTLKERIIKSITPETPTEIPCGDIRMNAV

CNCCC(c1ccc(Cl)c(Cl)c1Cl)n1ncnn1 (racemic)
inhibition [1]: 39.1%

CNCCC(c1ccc(Cl)cc1)n1ncnn1 (racemic)
inhibition [2]: 41.1%

CNCCC(c1ccc(OC(F)(F)F)cc1)n1ncnn1 (racemic)
inhibition [1]: 3.1%

CNCCC(c1ccc(Oc2ccccc2)cc1)n1ncnn1 (racemic)
inhibition [1]: -1.7%

CNCCC(c1ccc2cc(C)ccc2c1)n1ncnn1 (racemic)
inhibition [3]: 3%
inhibition [4]: 93%
inhibition [2]: 93.3%
inhibition [5]: 55%

CNCCC(c1ccc2cc(Cl)ccc2c1)n1ncnn1 (racemic)
inhibition [4]: -4%
inhibition [2]: 52.1%
inhibition [5]: 20%

CNCCC(c1ccc2cc(OC)ccc2c1)n1ncnn1 (racemic)
inhibition [3]: 4%
inhibition [1]: 81.2%
inhibition [4]: 88%
inhibition [5]: 70%

CNCCC(c1ccc2cc(OC)ccc2c1)n1nnc(C)n1 (racemic)
inhibition [3]: 3%
inhibition [1]: 80.2%
inhibition [4]: 82%
inhibition [5]: 84%

CNCCC(c1ccc2ccccc2c1)n1nnc(C)n1 (racemic)
inhibition [2]: 93.6%

CNCCC(c1cccc2ccccc12)n1ncnn1 (racemic)
inhibition [2]: 51.6%

CNCCC(c1ccccc1Cl)n1nnc(C)n1 (racemic)
inhibition [1]: 5.9%

COc1ccc(C(CCN(C)C)n2ncnn2)cc1Cl (racemic)
inhibition [2]: 39.9%

COc1ccc(C(CCN(C)C)n2ncnn2)cc1OC (racemic)
inhibition [1]: 12.9%

COc1ccc2cc(C(CCN(C)C)n3ncnn3)ccc2c1 (racemic)
inhibition [3]: 36%
inhibition [1]: 33.6%
inhibition [4]: 44%
inhibition [5]: 39%

Cc1ccc(C(CCN(C)C)n2ncnn2)cc1C (racemic)
inhibition [2]: 49.2%

Cc1ccc2cc(C(CCN(C)C)n3ncnn3)ccc2c1 (racemic)
inhibition [2]: 87.7%

Cc1nnn(C(CCN(C)C)c2ccc(C(C)(C)C)cc2)n1 (racemic)
inhibition [1]: -3%

Cc1nnn(C(CCN(C)C)c2ccc(Cl)c(Cl)c2)n1 (racemic)
inhibition [2]: 69.4%

Cc1nnn(C(CCN(C)C)c2ccc3cc(F)ccc3c2)n1 (racemic)
inhibition [3]: 6%
inhibition [1]: 67.5%
inhibition [4]: 61%
inhibition [5]: 10%

Cc1nnn(C(CCN(C)C)c2ccc3ccccc3c2)n1 (racemic)
inhibition [2]: 85%

Clc1ccc([C@]23CNC[C@H]2C3)cc1Cl [AMITIFADINE]
Activity (Mus musculus [6]): 131%
minimal effective dose (Mus musculus [7]): 30 mg/kg
inhibition in vivo at 30 mg/kg (Mus musculus [8]): 99.1%
Activity (Mus musculus [9]): 18%
Activity (Mus musculus [10]): 150%
minimal effective dose (Mus musculus [11]): 5 mg/kg
ED50 (Mus musculus [12]): 30.1 mg/kg
minimal effective dose (Mus musculus [12]): 50 mg/kg
Activity (Mus musculus [13]): 54%
Activity (Mus musculus [14]): 33.2%
inhibition in vivo at 30 mg/kg (Mus musculus [15]): 93.7%
Activity (Mus musculus [16]): 148%

CNCCC(Oc1ccc(C(F)(F)F)cc1)c1ccccc1 (stereo not drawn) [FLUOXETINE]
minimal effective dose (Mus musculus [7]): 3 mg/kg
minimal effective dose (Mus musculus [12]): 50 mg/kg
inhibition in vivo at 10 mg/kg (Mus musculus [17]): 60.3%

COc1ccc(C(CN(C)C)C2(O)CCCCC2)cc1 (stereo not drawn) [VENLAFAXINE]
Activity (Mus musculus [6]): 139%
Activity (Mus musculus [18]): 35.2%
minimal effective dose (Mus musculus [7]): 10 mg/kg
inhibition in vivo at 30 mg/kg (Mus musculus [8]): 82.3%
Activity (Mus musculus [10]): 119%
minimal effective dose (Mus musculus [11]): 7 mg/kg
ED50 (Mus musculus [12]): 38.4 mg/kg
minimal effective dose (Mus musculus [12]): 30 mg/kg
Activity (Mus musculus [19]): 56.3%
inhibition in vivo at 30 mg/kg (Mus musculus [15]): 70.2%
Activity (Mus musculus [20]): 129%
